Rows were chosen to be rich in hits. Some 9.4% of all compounds tested hit in one or more screens of this group.
Mdm2-MdmX inh – disrupts the human Mdm2-MdmX interaction. O15151+Q00987. SaOS-2 split-luciferase Mdm2/MdmX complementation, luminescence. inhibition, % at 8 µM. actives 3% (n = 330,000). AID 485346;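 active = inhibition of at least 50% at 8 µM in the primary screen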
Target sequence (O15151 whole entry, looked up): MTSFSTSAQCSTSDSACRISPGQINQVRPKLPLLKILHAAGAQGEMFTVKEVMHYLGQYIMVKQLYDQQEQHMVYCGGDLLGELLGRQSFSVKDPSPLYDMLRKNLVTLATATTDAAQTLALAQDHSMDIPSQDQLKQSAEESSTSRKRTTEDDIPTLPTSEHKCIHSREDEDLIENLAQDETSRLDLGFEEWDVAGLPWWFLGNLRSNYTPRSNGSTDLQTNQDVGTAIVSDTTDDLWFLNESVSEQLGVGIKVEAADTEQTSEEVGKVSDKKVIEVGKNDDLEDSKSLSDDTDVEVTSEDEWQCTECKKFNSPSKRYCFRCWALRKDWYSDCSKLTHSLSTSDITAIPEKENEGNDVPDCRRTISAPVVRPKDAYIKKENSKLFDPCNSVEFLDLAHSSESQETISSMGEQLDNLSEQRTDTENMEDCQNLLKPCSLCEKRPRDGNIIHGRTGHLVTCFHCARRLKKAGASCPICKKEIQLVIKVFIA
Target sequence (Q00987 whole entry, looked up): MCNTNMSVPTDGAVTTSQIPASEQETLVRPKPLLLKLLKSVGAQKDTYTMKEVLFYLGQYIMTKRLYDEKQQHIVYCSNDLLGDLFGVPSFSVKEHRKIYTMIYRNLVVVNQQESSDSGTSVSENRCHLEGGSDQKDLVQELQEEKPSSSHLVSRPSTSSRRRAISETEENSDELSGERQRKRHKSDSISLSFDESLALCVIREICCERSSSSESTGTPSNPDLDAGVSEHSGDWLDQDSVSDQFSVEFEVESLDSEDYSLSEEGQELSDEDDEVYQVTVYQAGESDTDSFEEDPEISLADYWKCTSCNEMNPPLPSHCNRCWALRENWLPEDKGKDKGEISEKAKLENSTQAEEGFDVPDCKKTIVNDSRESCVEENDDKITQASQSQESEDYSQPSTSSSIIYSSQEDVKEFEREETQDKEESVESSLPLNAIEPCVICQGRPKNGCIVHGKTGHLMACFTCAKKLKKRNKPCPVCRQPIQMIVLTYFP
Lmaj promast – reduces viability of Leishmania major promastigotes | resazurin fluorescence viability | inhibition, % at 10 µM | actives 9% (n = 200,000) | AID 1063; in the data active = inhibition above about 50%;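 note: promastigotes grown with compound for 44 hours at 28 °C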
T cruzi repl – blocks replication of Trypanosoma cruzi; T. cruzi beta-gal in NIH3T3, luminescence, 90 h; inhibition, % (test concentration not listed); actives 1.4% (n = 300,000);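 active = mean inhibition across valid replicates above about 55%, limit read from the data; inconclusive = mean below that limit but half or more replicates reach it; inactive = mean below it, under half of replicates reach it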;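 note: signal also drops with host cell toxicity which is not excluded here; higher percent means less beta-gal luminescence so fewer parasites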
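assay system = mouse NIH/3T3 fibroblasts infected with β-gal-expressing T. cruzi Tulahuen C4 | input = 5,000 NIH/3T3 host cells per well | buffer or medium = DMEM plus 2% FBS | timing = 3 h host attachment, then at least 90 h co-culture | measured by = GalScreen luminescence, 60 min | evaluation = luminescence reflecting intracellular parasite burden, expressed as percent inhibition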
Beta apoptosis – blocks beta cell apoptosis; INS-1E cytokine-induced death, ATP luminescence, 48 h; percent of positive-control rescue, neutral wells zero; protection from apoptosis, % (concentration not given with the values); actives 0.8% (n = 300,000);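 active = Every replicate reaches about 75%, or at least half do and their mean reaches it too, limit read from the data; inconclusive = At least half of replicates reach the limit but their mean does not; inactive = Under half of replicates reach the limit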;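 note: higher means more ATP so stronger rescue from cytokine killing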
SKKanGAS inh – inhibitors of SKKanGAS S. pyogenes growth in kanamycin (SK-promoter or general growth effect). BacTiter-Glo, 6 h. inhibition, % at 7.5 µM. actives 1.3% (n = 300,000);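 active = mean replicate score, as percent of positive control median, at least 50; inconclusive = mean below 50 but one replicate at or above 50; inactive = mean and every replicate below 50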;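 note: strain carries kanamycin resistance gene driven by streptokinase promoter and grows in 40 µg/ml kanamycin; loss of luminescence reflects streptokinase promoter inhibition or plain growth inhibition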
CSC inhib – blocks cancer stem cells; cancer stem cell-like cells viability, luminescence; inhibition, % at 7.5 µM; actives 1.1% (n = 300,000); AID 2717; in the data active = inhibition above about 75%; inconclusive = no clear call, values can overlap the other calls; tested in HMLE shEcad cells
Mdm2-MdmX conf – human Mdm2/MdmX binding inhibition, confirmed; shares compounds with Mdm2-MdmX inh; luminescent assay; inhibition, % at 8 µM; actives 55% (n = 10,000); in the data active = inhibition above about 40%
FLuc counter – full-length luciferase inhibition in Mdm2/MdmX counter-screen. shares compounds with Mdm2-MdmX inh. SaOS-2 full-length luciferase counterscreen, luminescence. inhibition, % at 8 µM. actives 77% (n = 6,200). AID 504607;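 active = mean inhibition at 8 µM reaching about 37%, which flags the compound as non-specific, limit read from the data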;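 note: p53-null SaOS-2 cells with luciferase driven by a doxycycline-inducible promoter; compound on cells about two nights before reading with doxycycline added after day one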
Hits are given with their value; - = inactive; ? = inconclusive; . = not tested or not shown.

SMILES | Mdm2-MdmX inh | Lmaj promast | T cruzi repl | Beta apoptosis | SKKanGAS inh | CSC inhib | Mdm2-MdmX conf | others
Clc1ccc(-c2csc(-c3cccnc3)n2)s1 | - | . | - | - | - | - | .
CCOc1cc(/C=C2\CN(CC)C/C(=C\c3ccc(O)c(OCC)c3)C2=O)ccc1O | 96 | . | - | . | - | . | 97 | FLuc counter=57
COc1cc(-c2nnc(COc3ccc4cc(Br)ccc4c3)o2)cc(OC)c1OC | 60.5 | - | - | . | - | - | -
CN(C)CCCC1Sc2ccccc2Sc2ccccc21 (stereo not given) | - | . | - | . | - | - | .
O=C(CCS(=O)(=O)c1ccccc1)Nc1nc(-c2ccc(F)cc2)cs1 | 60.0 | . | - | - | - | ? | 43.2 | FLuc counter=53.0
Brc1cc2c(cc1CN1CCc3ccccc3C1)OCO2 | - | . | - | . | - | - | .
CCN(c1ccccc1)S(=O)(=O)c1ccc(C(=O)NC2CCN(Cc3ccccc3)CC2)cc1 | 54 | . | . | 84 | . | - | 55 | FLuc counter=57
Cc1ccc(C(C)C)c(OCC(=O)Nc2ccc3c(c2)nc(CCN2CCCCC2)n3C)c1 | 99.0 | . | - | - | - | - | 82.2 | FLuc counter=59.8
CCOc1ccccc1NC(=O)COC(=O)CN1C(=O)NC(C)(C)C1=O | - | . | . | - | . | - | .
COc1cc(/C=N/N=C(/N)c2nonc2N)cc(Br)c1OCc1cccc(C)c1 | - | - | - | - | - | - | .
CCC(C)NC(=O)CNC(=O)c1nn(-c2ccc(OC)c(Cl)c2)c(=O)c2ccccc12 (stereo not given) | - | . | - | - | - | - | .
CCC1(c2ccc(F)cc2)NC(=O)N(CC(=O)Nc2ccccc2Cl)C1=O (stereo not given) | - | . | - | - | - | - | .
COc1ncc(C2=CC(=O)CC(C)(C)C2)cn1 | - | . | . | - | . | - | .
O=C(Nc1nnc(-c2cccc(F)c2)s1)Nc1ccccc1F | - | - | - | - | - | - | .
COCCNC(=S)N1CCN(c2nc(-c3ccccc3)cs2)CC1 | - | . | - | - | - | - | .
N#CC(C#N)=C(Nc1ccc(F)cc1)SCc1cccc(F)c1 | 90 | - | - | 102 | - | - | 92 | FLuc counter=-
O=C(Nc1cc(S(=O)(=O)N2CCOCC2)ccc1Cl)c1cc([N+](=O)[O-])ccc1Cl | 97 | . | . | - | . | - | 44 | FLuc counter=-
COC(=O)C1=C(C)NC(=O)NC1c1ccc(OC(=O)c2ccco2)cc1 (stereo not given) | - | - | - | - | - | - | .
Cc1ccc(C2(C)NC(=O)N(CC(=O)Nc3nc(-c4ccccn4)cs3)C2=O)cc1 (stereo not given) | 59.1 | . | ? | . | - | - | 49.4 | FLuc counter=63.9
Cc1ccc(NC(=O)C2CCCN2S(=O)(=O)c2ccc3c(c2)n(C)c(=O)c(=O)n3C)c(C)c1 (stereo not given) | - | . | - | - | - | - | .
O=C(/C=C/c1ccccc1)NC(NC(=S)Nc1ccc(Cl)cc1Cl)C(Cl)(Cl)Cl (stereo not given) | 95 | 59 | 78 | - | 76 | 110 | 92 | FLuc counter=-
COCCN1Cc2cccc(C(=O)Nc3cccc(-c4nc5ccccc5[nH]4)c3)c2C1=O | 55 | . | - | - | - | - | 51 | FLuc counter=90
COc1ccc(C2(C)NC(=O)N(CC(=O)N(c3ccccc3)C3CCS(=O)(=O)C3)C2=O)cc1 (stereo not given) | - | . | . | - | . | . | .
CC(=O)O[C@H]1[C@@H](O)[C@H](O)[C@H](Oc2c(O)c(C)c3c4c2[C@@H](C)CC[C@@H]4[C@@H](C)C[C@H]3C=C(C)C)O[C@H]1C | 90 | . | . | - | . | 106 | -
CN(CCNC(=O)c1ccc(CS(=O)(=O)c2c(Cl)cccc2Cl)o1)CCc1ccccc1 | - | . | - | - | - | - | .
SMILES | Mdm2-MdmX inh | Lmaj promast | T cruzi repl | Beta apoptosis | SKKanGAS inh | CSC inhib | Mdm2-MdmX conf | others
CC(=O)c1ccc(S(=O)(=O)NCCc2cn3ccc(C)cc3n2)cc1 | - | . | - | - | - | - | .
O=C(CCc1ccccc1)NCC(c1ccco1)N1CCc2ccccc21 (stereo not given) | 53 | . | - | - | - | - | 76 | FLuc counter=66
CC[C@@]1(C(=O)OC)N[C@H](CN(C)C(=O)c2ccc(C(C)(C)C)cc2)[C@@H]2C(=O)N(Cc3ccccc3)C(=O)[C@@H]21 | - | . | . | . | . | . | .
O=[N+]([O-])c1c(Nc2ccc(O)cc2)cc(N2CCOCC2)c2nonc12 | 50.7 | - | - | - | - | - | -
COCCOC(=O)c1[nH]c2c(c1C)C(=O)CC(c1ccccc1)C2 (stereo not given) | 62 | - | - | - | - | - | 60 | FLuc counter=73
CCn1c2ccccc2c2cc(Nc3cc(C)nc4ncnn34)ccc21 | 83 | - | - | - | - | - | 72 | FLuc counter=109

Screening data: PubChem, several laboratories
